Assay [1] is described as follows: S. cerevisiae growth inhibition in permissive medium (OD615), pilot counter-assay for S. cerevisiae lifespan shortening project, permissive growth control (AID 705;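 active means growth inhibition above 25% in both replicates, a cutoff set 3 SD above the mean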). The following applies: OD615, 24 h, at 10 µM, active compounds read high. The method, boiled down: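 System: Engineered DeaD yeast | Buffer or medium: SC raffinose/galactose permissive medium | Doses: 10 µM single dose, 0.25% DMSO | Times: 24 h exposure, 30 °C | Measured by: OD615 turbidity read | Read-out: Yeast growth inhibition indicated by reduced 24 h OD615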

A short description of assay [2]: S. cerevisiae growth inhibition in restrictive medium, OD615, pilot screen, restrictive growth control, yeast lifespan reduction project (AID 706;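 active means growth inhibition above a set limit, 3 SD over mean compound inhibition, in both replicates, cut at about 43% in these data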;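 further: modified DeaD lifespan yeast strain shifted to restrictive glucose medium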). As to conditions: OD615, 48 h, at 10 µM, active compounds read high. Put shortly:
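Assay system: engineered S. cerevisiae DeaD strain; Buffer or medium: CSMM-D glucose medium; Dosing: 10 µM compound, 0.25% DMSO; Times: cell pre-growth 4 h, compound exposure 48 h, 30 °C; Detection: absorbance (optical density) measured at 615 nm.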

Assay [3] is described as follows: doxorubicin toxicity protection in MRP-1 cells – H69AR cells, CellTiter-Glo, duplicate, MRP-1 activator project, pilot screen (AID 807;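 active means viability increase at or above a cutoff of the median across tested compounds plus 3 SD, cut at about 8.5% in these data, passing the limit was not always enough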;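 further: compound pretreatment 18-22 h then 72 h combined with doxorubicin; 0% = doxorubicin alone and 100% = vehicle without doxorubicin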). As to conditions: H69AR viability with doxorubicin, CellTiter-Glo luminescence; at 10 µM; active compounds read high. On the technique in general: Cellular ATP, detected with luciferase, serves as a proxy for viable cell number.
The nature of assay [4]: viability of HCT116 without oncogenic beta-catenin – human colon tumor cells, pilot screen (AID 823).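 Further: 0% = wells killed by 20 µM Hyamine and 100% = untreated DMSO cell wells.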 The following applies: HCT116 beta-catenin knockout viability, CellTiter-Glo, 60 h; at 10 µM; active compounds read low.
Assay [5] can be described thus: viability of PTEN-null HCT116 cells – cell-based, HCT116 clonal line, CellTiter-Glo, pilot screen (AID 824;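 active means viability at or below 27.92% in each of two runs, the all-compound median minus 4 SD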;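 further: 0% = 20 µM Hyamine control and 100% = vehicle cell control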). As to conditions: HCT116 PTEN-deleted viability, 60 h, at 10 µM, active compounds read low.
The nature of assay [6]: RAM pathway blockade in budding yeast – dse1pr::URA3 reporter, 5-FOA selection, pilot screen (AID 869;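 active means inhibition over a set limit, the all-compound mean plus 3 SD, in both replicate runs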;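 further: 0% = DMSO wells with no growth and 100% = 10 µM 1-NA-PP1 with full growth; RAM network block rescues cells from 5-FOA so hits raise OD615 growth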). As to conditions: S. cerevisiae dse1pr::URA3 5-FOA growth, OD615, 2 d; at 10 µM; active compounds read high; strain carries analog-sensitive mutant Cbk1 kinase.
The nature of assay [7]: RAM signaling pathway blockade in yeast – S. cerevisiae, Pdr1DBD-CYC8 efflux-inhibited sensitized strain, primary screen (AID 1298;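 active means RAM network inhibition above 8.4% in each of two replicates, 3 SD over the compound average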;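 further: 0% = DMSO untreated cells without growth and 100% = 10 µM 1-NA-PP1 full growth; higher means more yeast growth rescued from 5-FOA killing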). The following applies: S. cerevisiae cbk1-as DSE1-URA3 strain, 5-FOA growth OD615, 2 d; at 50 µM; active compounds read high.

A number with no mark means an inactive call. Results filed as inconclusive are left out. Active and inactive are the calls of the source.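 How the source made its calls, unless noted: active means cell viability at or below a set limit in both duplicate runs, the limit being the all-compound median minus 4 SD (cut at about 23% in these data, passing the limit was not always enough); inconclusive means no clear call, values can overlap the other calls; inactive means the rest.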

As a reminder, the viability is a read-out of living cells in per cent, often relative to untreated cells. The inhibition is the change of the read-out against control, counted positive when it falls. On to `COc1ccc(S(=O)(=O)N(CC(=O)Nc2ccc3c(c2)OCO3)c2ccccc2OC)cc1`, for which the growth inhibition in assay [1] was -20.4%; in assay [2], -13.9%. Besides, the viability increase in assay [3] was -5.32%. The viability in assay [4] was 69%; in assay [5], 79.8%. The inhibition in assay [6] is 2.13%. In addition, the RAM network inhibition in assay [7] is 6.05%.

On to `NC(=O)c1ccsc1NC(=O)c1cccs1`, for which the growth inhibition was -5% in assay [1] and -5.65% in assay [2]. Moreover, the viability increase in assay [3] is -2.23%. Further, the viability was 104% in assay [4] and 92.8% in assay [5]. Also, the inhibition in assay [6] was 1.59%. In addition, the RAM network inhibition in assay [7] was 0.37%.

On to `CCC(=O)Nc1cccc(-c2nnc(SCC(=O)c3ccccc3)n2C)c1`, for which the growth inhibition was 0.325% in assay [1] and 45.9% (active) in assay [2]. The viability increase in assay [3] is -1.76%. The viability in assay [4] is 91.7%; in assay [5], 92.6%. Moreover, in assay [6], the inhibition was 0%. In addition, in assay [7], the RAM network inhibition was 4.95%.

In the case of `O=C(NC1CCCCC1)C1CCN(S(=O)(=O)c2cccc3cccnc23)CC1`, the growth inhibition in assay [1] was 4.71%; in assay [2], -0.575%. Further, the viability increase in assay [3] is -0.83%. The viability is 101% in assay [4] and 102% in assay [5]. Besides, the inhibition in assay [6] was 0.46%. Further, the RAM network inhibition in assay [7] was 1.34%.

For `O=C(Nc1ccc(S(=O)(=O)N2CCOCC2)cc1)c1ccc(Cl)cc1`, the growth inhibition is -7.83% in assay [1] and -8.68% in assay [2]. Also, in assay [3], the viability increase is -1.99%. The values for the viability in assay [4] and in assay [5] were 61.1% and 80.2%, respectively. Besides, the inhibition in assay [6] is 2.31%. Further, the RAM network inhibition in assay [7] was 3.83%.

Regarding `O=C1Nc2ccccc2C(O)(C(=O)N2CCCCC2)N1c1ccccc1` (stereo unspecified), the growth inhibition in assay [1] is -10.5%; in assay [2], -20.2%. In addition, in assay [3], the viability increase is -1.87%. Further, the viability is 98.9% in assay [4] and 92.2% in assay [5]. In addition, in assay [6], the inhibition was 2.2%. In addition, in assay [7], the RAM network inhibition is 7.2%.

On to `CC1(C)CC(=O)C(C=Nc2ccccc2)=C(O)C1`, for which the growth inhibition in assay [1] is -7.81%; in assay [2] it was 1.81%. In addition, the viability increase in assay [3] is -1.32%. In addition, the results for the viability in assay [4] and in assay [5] were 98.1% and 96.2%, respectively. In addition, in assay [6], the inhibition was 2.92%. In assay [7], the RAM network inhibition was 1.59%.

`CC1CCN(CCCNC(=O)c2cc3c(=O)n(C)c4ccccc4c3n2C)CC1`: the values for the growth inhibition in assay [1] and in assay [2] were 0.225% and -4.35%, respectively. For the same molecule, in assay [3], the viability increase was -5.04%. In addition, the viability in assay [4] is 43.1%; in assay [5], 50%. For the same molecule, the inhibition in assay [6] is -0.26%. The RAM network inhibition in assay [7] was 1.43%.

Turning to `CCOc1cc(-c2nc(-c3ccncc3)no2)cc(OCC)c1OCC`, the growth inhibition in assay [1] is -5.04%; in assay [2] it was -6.19%. In addition, the viability increase in assay [3] is -5.6%. Also, the viability in assay [4] is 60.1%; in assay [5] it was 65%. For the same molecule, the inhibition in assay [6] is 1.08%. Also, the RAM network inhibition in assay [7] is 5.16%.

Consider `OCCN1CCN(Cc2cc(Br)cc(Br)c2O)CC1`, for which the results for the growth inhibition in assay [1] and in assay [2] were -18.3% and -14%, respectively. Moreover, the viability increase in assay [3] was -2.23%. Also, the viability in assay [4] is 92.6%; in assay [5] it was 96.3%. In addition, in assay [6], the inhibition was 2.87%. Further, in assay [7], the RAM network inhibition is -0.43%.

For the molecule `CNC(=O)c1c(NC(=O)c2nc3ccccc3s2)sc2c1CCC2`, the growth inhibition is 1.6% in assay [1] and -6.17% in assay [2]. The viability increase in assay [3] is -3.81%. Besides, the viability in assay [4] is 67.5%; in assay [5] it was 61%. Also, the inhibition in assay [6] was 0.625%. Also, the RAM network inhibition in assay [7] is 5.05%.

Turning to `Cn1c(C(=O)N2CCN(c3ncccn3)CC2)cc2c(=O)n(C)c3ccccc3c21`, the growth inhibition in assay [1] was 6.33%; in assay [2], 8.57%. Moreover, in assay [3], the viability increase is 2.83%. Also, the values for the viability in assay [4] and in assay [5] were 105% and 97.2%, respectively. The inhibition in assay [6] was 1.92%. In addition, in assay [7], the RAM network inhibition was -0.01%.

For the molecule `C=CCSc1nnc2nc3c(nn12)c1cc(C)ccc1n3CC=C`, the growth inhibition in assay [1] was 10.7%; in assay [2], 51.1% (active). Besides, the viability increase in assay [3] is -3.51%. Also, the viability in assay [4] was 88%; in assay [5], 82.6%. Moreover, the inhibition in assay [6] is 1.21%. In assay [7], the RAM network inhibition is 3.23%.

As to `O=C(Cn1cc2c(n1)CCCCC2)NC1CCCCCC1`, the results for the growth inhibition in assay [1] and in assay [2] were -9.25% and -9.21%, respectively. Moreover, the viability increase in assay [3] is -3.6%. For the same molecule, the viability in assay [4] is 97.1%; in assay [5], 89%. Besides, the inhibition in assay [6] is 0.43%. Also, the RAM network inhibition in assay [7] is 0.21%.

Regarding `N#CC1=C2SCN(Cc3ccco3)CN2C(=O)CC1c1c(F)cccc1Cl` (stereo unspecified), the values for the growth inhibition in assay [1] and in assay [2] were -2.04% and 20.3%, respectively. Further, the viability increase in assay [3] is -4.91%. Also, the viability is 88% in assay [4] and 88.1% in assay [5]. Also, the inhibition in assay [6] is 1.95%. Further, the RAM network inhibition in assay [7] was 4.76%.

With `O=C(CN1CCOc2ccccc21)NC1CC1`, the growth inhibition is -8.82% in assay [1] and 8.71% in assay [2]. Moreover, the viability increase in assay [3] was -3.71%. The viability was 88.1% in assay [4] and 98.8% in assay [5]. Besides, the inhibition in assay [6] was 1.16%. Also, the RAM network inhibition in assay [7] was -0.26%.

Turning to `CCc1cc(C(=O)Cc2ccc(F)cc2)c(O)cc1O`, the figures for the growth inhibition in assay [1] and in assay [2] were -1.34% and -3.73%, respectively. In addition, in assay [3], the viability increase was -3.8%. Moreover, the figures for the viability in assay [4] and in assay [5] were 98.8% and 86.5%, respectively. The inhibition in assay [6] was 0.665%. Moreover, the RAM network inhibition in assay [7] is -2.4%.

As to `CCCCCn1c(CNC(=O)CC)nc2ccccc21`, the growth inhibition is -6.04% in assay [1] and -11.1% in assay [2]. In addition, the viability increase in assay [3] is 0.02%. Besides, the viability in assay [4] is 97.5%; in assay [5], 96.5%. Moreover, in assay [6], the inhibition is 1.53%. Further, the RAM network inhibition in assay [7] is 4.9%.
